In brackets after ≈: the same amount, converted by molar mass.
Experiments:
Type in all cases: functional
[1] = tested on: Radical scavenging activity; test: Antioxidant activity assessed as DPPH free radical scavenging activity at 500 ug by spectrophotometer
Method in brief: (§1)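 DPPH radical scavenging measured spectrophotometrically by Blois's method at 50, 500 and 1000 µg. Absorbance read at 517 nm. Percent scavenging is the absorbance decrease at 517 nm relative to the absorbance of DPPH solution without test compound. L-ascorbic acid as standard.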

[2] = tested on: Radical scavenging activity; test: Antioxidant activity assessed as DPPH free radical scavenging activity at 1000 ug by spectrophotometer; method in brief: as §1
Klebsiella pneumoniae [3] = test: Antimicrobial activity against Klebsiella pneumoniae at 25 ug/ml by agar diffusion assay
Method in brief: (§2)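 Agar diffusion assay in duplicate against the human bacterial pathogens; tetracycline as reference control.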

Macrophomina phaseolina = test: Antifungal activity against Macrophomina phaseolina
Method in brief: (§3)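 Agar diffusion assay in duplicate against the plant fungal pathogens; read-out as minimum inhibitory concentration (MIC); carbendazim as reference control.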

Bacillus subtilis [4] = test: Antimicrobial activity against Bacillus subtilis at 50 ug/ml by agar diffusion assay; method in brief: as §2
Klebsiella pneumoniae [5] = test: Antimicrobial activity against Klebsiella pneumoniae at 50 ug/ml by agar diffusion assay; method in brief: as §2
Klebsiella pneumoniae [6] = test: Antimicrobial activity against Klebsiella pneumoniae at 75 ug/ml by agar diffusion assay; method in brief: as §2
Fusarium oxysporum = test: Antifungal activity against Fusarium oxysporum; method in brief: as §3
Bacillus subtilis [7] = test: Antimicrobial activity against Bacillus subtilis at 25 ug/ml by agar diffusion assay; method in brief: as §2
Bacillus subtilis [8] = test: Antimicrobial activity against Bacillus subtilis at 75 ug/ml by agar diffusion assay; method in brief: as §2
Pseudomonas aeruginosa [9] = test: Antimicrobial activity against Pseudomonas aeruginosa at 75 ug/ml by agar diffusion assay; method in brief: as §2
Bacillus subtilis [10] = test: Antimicrobial activity against Bacillus subtilis at 100 ug/ml by agar diffusion assay; method in brief: as §2
Pseudomonas aeruginosa [11] = test: Antimicrobial activity against Pseudomonas aeruginosa at 50 ug/ml by agar diffusion assay; method in brief: as §2
Staphylococcus aureus [12] = test: Antimicrobial activity against Staphylococcus aureus at 50 ug/ml by agar diffusion assay; method in brief: as §2
Staphylococcus aureus [13] = test: Antimicrobial activity against Staphylococcus aureus at 25 ug/ml by agar diffusion assay; method in brief: as §2
Klebsiella pneumoniae [14] = test: Antimicrobial activity against Klebsiella pneumoniae at 100 ug/ml by agar diffusion assay; method in brief: as §2
Pseudomonas aeruginosa [15] = test: Antimicrobial activity against Pseudomonas aeruginosa at 100 ug/ml by agar diffusion assay; method in brief: as §2
Pseudomonas aeruginosa [16] = test: Antimicrobial activity against Pseudomonas aeruginosa at 25 ug/ml by agar diffusion assay; method in brief: as §2
[17] = tested on: Radical scavenging activity; test: Antioxidant activity assessed as DPPH free radical scavenging activity at 50 ug by spectrophotometer; method in brief: as §1
Staphylococcus aureus [18] = test: Antimicrobial activity against Staphylococcus aureus at 75 ug/ml by agar diffusion assay; method in brief: as §2
Staphylococcus aureus [19] = test: Antimicrobial activity against Staphylococcus aureus at 100 ug/ml by agar diffusion assay; method in brief: as §2

COC(=O)[C@@]1(Cc2c[nH]c3ccccc23)C[C@H]2COc3ccccc3[C@H]2N1 was tested, and the Activity [1] was 51%, the Activity [2] was 64% and the inhibition zone (IZ) (Klebsiella pneumoniae [3]) was 11 mm. The MIC (Macrophomina phaseolina) was 60 µg/mL (≈ 166 µM), the inhibition zone (IZ) (Bacillus subtilis [4]) was 15 mm and the inhibition zone (IZ) (Klebsiella pneumoniae [5]) was 15 mm. For the same compound, the inhibition zone (IZ) (Klebsiella pneumoniae [6]) was 21 mm, the MIC (Fusarium oxysporum) was 75 µg/mL (≈ 207 µM) and the inhibition zone (IZ) (Bacillus subtilis [7]) was 11 mm. For the same compound, the inhibition zone (IZ) (Bacillus subtilis [8]) was 20 mm, the inhibition zone (IZ) (Pseudomonas aeruginosa [9]) was 21 mm and the inhibition zone (IZ) (Bacillus subtilis [10]) was 26 mm. It also gave an inhibition zone (IZ) (Pseudomonas aeruginosa [11]) of 15 mm, an inhibition zone (IZ) (Staphylococcus aureus [12]) of 15 mm and an inhibition zone (IZ) (Staphylococcus aureus [13]) of 10 mm. The inhibition zone (IZ) (Klebsiella pneumoniae [14]) was 23 mm, the inhibition zone (IZ) (Pseudomonas aeruginosa [15]) was 23 mm and the inhibition zone (IZ) (Pseudomonas aeruginosa [16]) was 10 mm. For the same compound, the Activity [17] was 29%, the inhibition zone (IZ) (Staphylococcus aureus [18]) was 20 mm and the inhibition zone (IZ) (Staphylococcus aureus [19]) was 23 mm.

COC(=O)[C@]12Cc3c([nH]c4ccccc34)[C@@H](c3cccc([N+](=O)[O-])c3)N1[C@@H]1c3c(ccc4ccccc34)OC[C@@H]1C2 showed an Activity [1] of 53%, an Activity [2] of 67% and an inhibition zone (IZ) (Klebsiella pneumoniae [3]) of 13 mm. For the same compound, the MIC (Macrophomina phaseolina) was 90 µg/mL (≈ 165 µM), the inhibition zone (IZ) (Bacillus subtilis [4]) was 19 mm and the inhibition zone (IZ) (Klebsiella pneumoniae [5]) was 18 mm. The inhibition zone (IZ) (Klebsiella pneumoniae [6]) was 22 mm, the MIC (Fusarium oxysporum) was 35 µg/mL (≈ 64.2 µM) and the inhibition zone (IZ) (Bacillus subtilis [7]) was 12 mm. The inhibition zone (IZ) (Bacillus subtilis [8]) was 24 mm, the inhibition zone (IZ) (Pseudomonas aeruginosa [9]) was 24 mm and the inhibition zone (IZ) (Bacillus subtilis [10]) was 29 mm. For the same compound, the inhibition zone (IZ) (Pseudomonas aeruginosa [11]) was 20 mm, the inhibition zone (IZ) (Staphylococcus aureus [12]) was 20 mm and the inhibition zone (IZ) (Staphylococcus aureus [13]) was 19 mm. The inhibition zone (IZ) (Klebsiella pneumoniae [14]) was 27 mm, the inhibition zone (IZ) (Pseudomonas aeruginosa [15]) was 30 mm and the inhibition zone (IZ) (Pseudomonas aeruginosa [16]) was 14 mm. For the same compound, the Activity [17] was 30%, the inhibition zone (IZ) (Staphylococcus aureus [18]) was 24 mm and the inhibition zone (IZ) (Staphylococcus aureus [19]) was 28 mm.
